Source: ChEMBL document CHEMBL3593207, “Imidazole clubbed 1,3,4-oxadiazole derivatives as potential antifungal agents” (2015)
Converted amounts (≈) assume the structure as drawn.

Legend:
[1] = system: Candida albicans; experiment: Antifungal activity against clinical isolates of Candida albicans 2323 at 2 times MIC after 48 hrs by disc diffusion assay; type: functional
Summary of the method: (§1)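 Cells (10^3 cells ml−1) grown in YPD were mixed into molten agar (~40 °C) and poured into 100-mm plates. Filter discs (4 mm) were spotted with 10 µl of compound at 1/2 × MIC, MIC or 2 × MIC. Fluconazole and 1% DMSO were the controls. Plates were incubated at 37 °C for 48 h and inhibition zone diameters recorded in mm.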

[2] = system: Candida albicans; experiment: Inhibition of ergosterol biosynthesis in Candida albicans 2779 assessed as ergosterol content at 1/2 MIC after 16 hrs by spectrophotometer analysis; type: functional; set-up: scale not given: the % may be the effect or the level left
Summary of the method: (§2)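 Cells were pelleted and washed, and wet weight taken. Pellets were saponified in 25% alcoholic KOH at 85 °C for 1 h. Sterols were extracted into n-heptane/water. Ergosterol content is expressed relative to untreated control cells.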

[3] = system: Candida tropicalis; experiment: Inhibition of ergosterol biosynthesis in Candida tropicalis ATCC 750 assessed as ergosterol content at MIC after 16 hrs by spectrophotometer analysis; type: functional; set-up: scale not given: the % may be the effect or the level left
Summary of the method: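 Cells were harvested, washed, and wet pellet weight recorded. Pellets were saponified in 3 mL 25% alcoholic KOH at 85 °C for 1 h, then sterols extracted into n-heptane. Ergosterol is expressed relative to untreated control cells.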

[4] = system: Candida tropicalis; experiment: Inhibition of ergosterol biosynthesis in Candida tropicalis 2356 assessed as ergosterol content at MIC after 16 hrs by spectrophotometer analysis; type: functional; set-up: scale not given: the % may be the effect or the level left; summary of the method: as §2
[5] = system: Candida tropicalis; experiment: Antifungal activity against Candida tropicalis ATCC 750 at 2 times MIC after 48 hrs by disc diffusion assay; type: functional; summary of the method: as §1
[6] = system: Candida albicans; experiment: Antifungal activity against Candida albicans ATCC 10261 at half MIC after 48 hrs by disc diffusion assay; type: functional; summary of the method: as §1
[7] = system: Candida albicans; experiment: Cytotoxicity against Candida albicans ATCC 10261 at MIC after 24 hrs by WST1 assay; type: functional
Summary of the method: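 Candida cells were exposed to MIC and sub-MIC levels for 24 h in microplates, then to WST-1/CEC dye for 30 min at 37 °C. Plates were shaken 1 min and the reaction stopped with 1% SDS. Formazan was read at 450 nm. % cytotoxicity = 100 × (cell control − experimental)/cell control. Triplicates, mean ± SD.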

[8] = system: Candida tropicalis; experiment: Antifungal activity against clinical isolates of Candida tropicalis 2356 by broth microdilution assay; type: functional
Summary of the method: (§3)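 CLSI M27-A3 broth microdilution. Compounds diluted to 1 mg/ml in 1% DMSO. Fluconazole (1 mg/ml) served as positive control, 1% DMSO as vehicle control, with media and culture controls. Triplicate at each concentration, repeated thrice. Inocula came from YPDA stocks subcultured in broth for 48 h at 37 °C.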

[9] = system: Candida albicans; experiment: Antifungal activity against clinical isolates of Candida albicans 2367 at half MIC after 48 hrs by disc diffusion assay; type: functional; summary of the method: as §1
[10] = system: Candida albicans; experiment: Antifungal activity against Candida albicans ATCC 10261 by broth microdilution assay; type: functional; summary of the method: as §3
[11] = system: Candida albicans; experiment: Inhibition of ergosterol biosynthesis in Candida albicans 2323 assessed as ergosterol content at MIC after 16 hrs by spectrophotometer analysis; type: functional; set-up: scale not given: the % may be the effect or the level left; summary of the method: as §2
[12] = system: Candida tropicalis; experiment: Antifungal activity against clinical isolates of Candida tropicalis 2029 at half MIC after 48 hrs by disc diffusion assay; type: functional; summary of the method: as §1
[13] = system: Candida tropicalis; experiment: Cytotoxicity against Candida tropicalis ATCC 750 at MIC after 24 hrs by WST1 assay
[14] = system: Candida tropicalis; experiment: Inhibition of ergosterol biosynthesis in Candida tropicalis 2029 assessed as ergosterol content at 1/2 MIC after 16 hrs by spectrophotometer analysis; type: functional; set-up: scale not given: the % may be the effect or the level left; summary of the method: as §2
[15] = system: Candida tropicalis; experiment: Inhibition of ergosterol biosynthesis in Candida tropicalis 2029 assessed as ergosterol content at MIC after 16 hrs by spectrophotometer analysis; type: functional; set-up: scale not given: the % may be the effect or the level left; summary of the method: as §2
[16] = system: Candida albicans; experiment: Antifungal activity against Candida albicans ATCC 10261 at 2 times MIC after 48 hrs by disc diffusion assay; type: functional; summary of the method: as §1
[17] = system: Candida albicans; experiment: Antifungal activity against clinical isolates of Candida albicans 2779 at half MIC after 48 hrs by disc diffusion assay; type: functional; summary of the method: as §1
[18] = system: Candida tropicalis; experiment: Inhibition of ergosterol biosynthesis in Candida tropicalis ATCC 750 assessed as ergosterol content at 1/2 MIC after 16 hrs by spectrophotometer analysis; type: functional; set-up: scale not given: the % may be the effect or the level left; summary of the method: as §2
[19] = system: Candida tropicalis; experiment: Antifungal activity against Candida tropicalis ATCC 750 at half MIC after 48 hrs by disc diffusion assay; type: functional; summary of the method: as §1
[20] = system: Candida albicans; experiment: Antifungal activity against clinical isolates of Candida albicans 2779 at MIC after 48 hrs by disc diffusion assay; type: functional; summary of the method: as §1
[21] = system: Candida tropicalis; experiment: Antifungal activity against clinical isolates of Candida tropicalis 2356 at MIC after 48 hrs by disc diffusion assay; type: functional; summary of the method: as §1
[22] = system: Candida albicans; experiment: Antifungal activity against clinical isolates of Candida albicans 2367 by broth microdilution assay; type: functional; summary of the method: as §3
[23] = system: Candida albicans; experiment: Antifungal activity against clinical isolates of Candida albicans 2367 at MIC after 48 hrs by disc diffusion assay; type: functional; summary of the method: as §1
[24] = system: Candida tropicalis; experiment: Antifungal activity against clinical isolates of Candida tropicalis 2029 by broth microdilution assay; type: functional; summary of the method: as §3
[25] = system: Candida albicans; experiment: Inhibition of ergosterol biosynthesis in Candida albicans 2367 assessed as ergosterol content at MIC after 16 hrs by spectrophotometer analysis; type: functional; set-up: scale not given: the % may be the effect or the level left; summary of the method: as §2
[26] = system: Candida albicans; experiment: Antifungal activity against clinical isolates of Candida albicans 2323 by broth microdilution assay; type: functional; summary of the method: as §3
[27] = system: Candida albicans; experiment: Antifungal activity against clinical isolates of Candida albicans 2323 at MIC after 48 hrs by disc diffusion assay; type: functional; summary of the method: as §1
[28] = system: Candida albicans; experiment: Inhibition of ergosterol biosynthesis in Candida albicans 2779 assessed as ergosterol content at MIC after 16 hrs by spectrophotometer analysis; type: functional; set-up: scale not given: the % may be the effect or the level left; summary of the method: as §2
[29] = system: Candida tropicalis; experiment: Antifungal activity against clinical isolates of Candida tropicalis 2029 at MIC after 48 hrs by disc diffusion assay; type: functional; summary of the method: as §1
[30] = system: Candida tropicalis; experiment: Inhibition of ergosterol biosynthesis in Candida tropicalis 2356 assessed as ergosterol content at 1/2 MIC after 16 hrs by spectrophotometer analysis; type: functional; set-up: scale not given: the % may be the effect or the level left; summary of the method: as §2
[31] = system: Candida albicans; experiment: Inhibition of ergosterol biosynthesis in Candida albicans 2323 assessed as ergosterol content at 1/2 MIC after 16 hrs by spectrophotometer analysis; type: functional; set-up: scale not given: the % may be the effect or the level left; summary of the method: as §2
[32] = system: Candida albicans; experiment: Antifungal activity against clinical isolates of Candida albicans 2779 at 2 times MIC after 48 hrs by disc diffusion assay; type: functional; summary of the method: as §1
[33] = system: Candida tropicalis; experiment: Antifungal activity against clinical isolates of Candida tropicalis 2029 at 2 times MIC after 48 hrs by disc diffusion assay; type: functional; summary of the method: as §1
[34] = system: Candida tropicalis; experiment: Antifungal activity against Candida tropicalis ATCC 750 by broth microdilution assay; type: functional; summary of the method: as §3
[35] = system: Candida tropicalis; experiment: Antifungal activity against Candida tropicalis ATCC 750 at MIC after 48 hrs by disc diffusion assay; type: functional; summary of the method: as §1
[36] = system: Candida albicans; experiment: Antifungal activity against Candida albicans ATCC 10261 at MIC after 48 hrs by disc diffusion assay; type: functional; summary of the method: as §1
[37] = system: Candida tropicalis; experiment: Antifungal activity against clinical isolates of Candida tropicalis 2356 at half MIC after 48 hrs by disc diffusion assay; type: functional; summary of the method: as §1
[38] = system: Candida albicans; experiment: Inhibition of ergosterol biosynthesis in Candida albicans 2367 assessed as ergosterol content at 1/2 MIC after 16 hrs by spectrophotometer analysis; type: functional; set-up: scale not given: the % may be the effect or the level left; summary of the method: as §2
[39] = system: Candida albicans; experiment: Inhibition of ergosterol biosynthesis in Candida albicans ATCC 10261 assessed as ergosterol content at MIC after 16 hrs by spectrophotometer analysis; type: functional; set-up: scale not given: the % may be the effect or the level left; summary of the method: as §2
[40] = system: Candida albicans; experiment: Antifungal activity against clinical isolates of Candida albicans 2779 by broth microdilution assay; type: functional; summary of the method: as §3
[41] = system: Candida tropicalis; experiment: Antifungal activity against clinical isolates of Candida tropicalis 2356 at 2 times MIC after 48 hrs by disc diffusion assay; type: functional; summary of the method: as §1
[42] = system: Candida albicans; experiment: Inhibition of ergosterol biosynthesis in Candida albicans ATCC 10261 assessed as ergosterol content at 1/2 MIC after 16 hrs by spectrophotometer analysis; type: functional; set-up: scale not given: the % may be the effect or the level left; summary of the method: as §2
[43] = system: Candida albicans; experiment: Antifungal activity against clinical isolates of Candida albicans 2367 at 2 times MIC after 48 hrs by disc diffusion assay; type: functional; summary of the method: as §1
[44] = system: Candida albicans; experiment: Antifungal activity against clinical isolates of Candida albicans 2323 at half MIC after 48 hrs by disc diffusion assay; type: functional; summary of the method: as §1

## CCc1ccnc(-c2nccn2Cc2nnc(-c3ccc(N)cc3)o2)c1
[1]
  inhibition zone (IZ): 7 mm
[2]
  Activity: 42%
[3]
  Activity: 98%
[4]
  Activity: 86%
[5]
  inhibition zone (IZ): 13 mm
[6]
  inhibition zone (IZ): 7 mm
[7]
  Activity: 87.27%
[8]
  MIC: 125 µg/mL (≈ 361 µM)
[9]
  inhibition zone (IZ): 2 mm
[10]
  MIC: 16 µg/mL (≈ 46.2 µM)
[11]
  Activity: 89%
[12]
  inhibition zone (IZ): 2 mm
[13]
  Activity: 80.81%
[14]
  Activity: 44%
[15]
  Activity: 84%
[16]
  inhibition zone (IZ): 13 mm
[17]
  inhibition zone (IZ): 1 mm
[18]
  Activity: 41%
[19]
  inhibition zone (IZ): 5 mm
[20]
  inhibition zone (IZ): 8 mm
[21]
  inhibition zone (IZ): 4 mm
[22]
  MIC: 32 µg/mL (≈ 92.4 µM)
[23]
  inhibition zone (IZ): 5 mm
[24]
  MIC: 32 µg/mL (≈ 92.4 µM)
[25]
  Activity: 81%
[26]
  MIC: 32 µg/mL (≈ 92.4 µM)
[27]
  inhibition zone (IZ): 4 mm
[28]
  Activity: 81%
[29]
  inhibition zone (IZ): 5 mm
[30]
  Activity: 52%
[31]
  Activity: 43%
[32]
  inhibition zone (IZ): 11 mm
[33]
  inhibition zone (IZ): 8 mm
[34]
  MIC: 16 µg/mL (≈ 46.2 µM)
[35]
  inhibition zone (IZ): 9 mm
[36]
  inhibition zone (IZ): 10 mm
[37]
  inhibition zone (IZ): 0 mm
[38]
  Activity: 45%
[39]
  Activity: 98%
[40]
  MIC: 64 µg/mL (≈ 185 µM)
[41]
  inhibition zone (IZ): 7 mm
[42]
  Activity: 57%
[43]
  inhibition zone (IZ): 7 mm
[44]
  inhibition zone (IZ): 0 mm

## CCc1ccnc(-c2nccn2Cc2nnc(-c3ccccc3N)o2)c1
[8]
  MIC: > 1000 µg/mL
[10]
  MIC: > 1000 µg/mL
[22]
  MIC: > 1000 µg/mL
[24]
  MIC: > 1000 µg/mL
[26]
  MIC: > 1000 µg/mL
[34]
  MIC: > 1000 µg/mL
[40]
  MIC: > 1000 µg/mL
